Reference: ChEMBL document CHEMBL1764990, “Caffeic acid phenethyl ester inhibits PDGF-induced proliferation of vascular smooth muscle cells via activation of p38 MAPK, HIF-1α, and heme oxygenase-1” (J Nat Prod, 2011)
The source made the active and inactive calls. The rule behind the calls is not given here.

Columns and labels:
VSMC [1] = assay: Inhibition of tubulin phosphorylation in PDGF-stimulated rat VSMC at 5 uM treated for 30 mins before 10 mins of cell stimulation by Western blot analysis; type: cell-based
[2] = molecular target: Mitogen-activated protein kinase 1 and 3 (ERK2 and ERK1) (Rattus norvegicus) (UniProt P63086+P21708); assay: Inhibition of ERK1/2 phosphorylation in PDGF-stimulated rat VSMC at 5 uM treated for 30 mins before 10 mins of cell stimulation by Western blot analysis
Method in brief: (§1)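 Quiescent rat aortic VSMCs (serum-free DMEM 24 h) pretreated 30 min with vehicle or 5 μM compound, then stimulated with PDGF (20 ng/mL) for 10 min. Total lysates analysed by Western blot for phospho-AKT, ERK, JNK, STAT3 and p38, with tubulin or actin.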

VSMC [3] = assay: Antiproliferative activity against PDGF-stimulated rat VSMC transfected with HO-1 siRNA assessed as growth arrest after 24 hrs by immunoblot analysis; type: functional; conditions: in the assay text read “by cell counting” for “by immunoblot analysis”
Method in brief: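 Rat aortic VSMCs transfected with scrambled or HO-1-specific siRNA, then starved, treated with compound and stimulated with PDGF. Cells were counted after 24 h. HO-1 knockdown was checked by immunoblot. n = 3, Student's t-test.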

[4] = Cytotoxicity against rat VSMC assessed as morphological changes at >25 uM after 48 hrs by trypan blue exclusion assay
Method in brief: (§2)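 Cultured rat aortic VSMCs exposed to compound for 48 h. Viability by trypan blue exclusion, with cell morphology and detachment also noted.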

VSMC [5] = assay: Antiproliferative activity against PDGF-stimulated rat VSMC assessed as inhibition of DNA synthesis at 5 uM after 24 hrs by [3H]-thymidine incorporation assay in presence of p38 kinase inhibitor SB203580; type: functional
Method in brief: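 Rat aortic VSMCs starved 48 h. Treated with compound (5 μM), p38 inhibitor SB203580 (10 μM) and PDGF-BB (20 ng/mL) as indicated. Pulse-labelled with methyl-3H-thymidine (2 μCi/mL) for the final 6 h of 24 h. TCA-precipitated material was dissolved in 0.4 M NaOH and counted. n = 3, Student's t-test.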

VSMC [6] = assay: Inhibition of p38 phosphorylation in PDGF-stimulated rat VSMC at 5 uM treated for 30 mins before 10 mins of cell stimulation by Western blot analysis; type: cell-based; method in brief: as §1
VSMC [7] = assay: Inhibition of AKT phosphorylation in PDGF-stimulated rat VSMC at 5 uM treated for 30 mins before 10 mins of cell stimulation by Western blot analysis; type: cell-based; method in brief: as §1
VSMC [8] = assay: Inhibition of rat VSMC proliferation at 5 uM; type: functional
Rattus norvegicus [9] = species on record: Rattus norvegicus; assay: Inhibition of NF-kappaB activation in rat VSMC at 5 uM
VSMC [10] = assay: Inhibition of PDGF-induced DNA synthesis in rat VSMC assessed as [3H]thymidine incorporation into DNA at 5 uM treated for 30 mins before 24 hrs of PDGF challenge; type: functional
Method in brief: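 Quiescent rat aortic VSMCs (starved 48 h) pretreated 30 min with 5 μM compound, then stimulated with PDGF-BB (20 ng/mL). Methyl-3H-thymidine (2 μCi/mL) pulse for the last 6 h of 24 h. TCA-insoluble radioactivity measured after NaOH solubilisation.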

[11] = molecular target: Mitogen-activated protein kinase 8 (Rattus norvegicus) (UniProt P49185); assay: Inhibition of JNK1/2 phosphorylation in PDGF-stimulated rat VSMC at 5 uM treated for 30 mins before 10 mins of cell stimulation by Western blot analysis; type: cell-based; method in brief: as §1
VSMC [12] = assay: Induction of HO-1 protein expression in Nrf2-deficient PDGF-stimulated rat VSMC; type: functional
VSMC [13] = assay: Induction of HO-1 protein expression in rat VSMC at 5 uM measured after 16 hrs in presence of 10 to 100 uM of HIF-1alpha inhibitor […] treated for 15 mins by immunoblot analysis; type: functional
Method in brief: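 Rat aortic VSMCs pretreated 15 min with the HIF-1α inhibitor YC-1 at graded levels (up to 100 μM), then given 5 μM compound or vehicle for 16 h. HO-1 read by immunoblot.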

VSMC [14] = assay: Decrease in intracellular ROS level in PDGF-stimulated rat VSMC at 5 uM pretreated with compound for 30 mins measured after upto 23 hrs of post stimulation using H2DCF by flow cytometric analysis; type: functional, cell-based
Method in brief: (§3)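 Quiescent rat aortic VSMCs pretreated 30 min with 5 μM compound or vehicle, then stimulated with PDGF (20 ng/mL). At set times up to 23 h, total intracellular ROS measured by flow cytometry of oxidized H2DCF (H2DCFDA probe). n = 3, ANOVA.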

VSMC [15] = assay: Inhibition of PDGF-stimulated rat VSMC proliferation after 24 hrs; type: functional
Method in brief: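 Quiescent rat aortic VSMCs treated with compound (1–10 μM) or vehicle, then stimulated with PDGF (20 ng/mL) for 24 h. Cells were counted; the increase in cell number in vehicle-treated cells was set to 100%.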

[16] = Cytotoxicity against rat VSMC assessed as cell viability at >25 uM after 48 hrs by trypan blue exclusion assay; type: cell-based; conditions: VSMC (vascular smooth muscle cells), read-out: Activity; method in brief: as §2
VSMC [17] = assay: Induction of cell cycle arrest in rat VSMC at G1 phase assessed as inhibition of retinoblastoma protein phosphorylation treated for 30 mins before 12 hrs of PDGF challenge by Western blot analysis; type: functional, cell-based
[18] = molecular target: Signal transducer and activator of transcription 3 (Rattus norvegicus) (UniProt P52631); assay: Inhibition of STAT3 phosphorylation in PDGF-stimulated rat VSMC at 5 uM treated for 30 mins before 10 mins of cell stimulation by Western blot analysis; method in brief: as §1
VSMC [19] = assay: Inhibition of PDGF-stimulated rat VSMC proliferation; type: functional
VSMC [20] = assay: Increase in HO-1 protein expression in rat VSMC at 5 uM after 16 hrs by immunoblot analysis; type: functional
Method in brief: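 Rat aortic VSMCs treated 16 h with vehicle, compound (5 μM) or cobalt protoporphyrin (10 μM). Total lysates immunoblotted for HO-1 and actin. Three independent experiments.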

Rattus norvegicus [21] = species on record: Rattus norvegicus; assay: Effect on p38 MAPK activation in PDGF-stimulated rat VSMC assessed as phosphorylation at 5 uM treated for 30 mins followed by stimulated with PDGF for 60 mins by immunoblot analysis
Method in brief: (§4)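 Quiescent rat aortic VSMCs pretreated 30 min with vehicle or 5 μM compound, then stimulated with PDGF for 10 or 60 min. Total lysates immunoblotted for phospho-p38 and total p38. Three independent experiments.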

[22] = Cell cycle arrest in PDGF-induced rat VSMC assessed as accumulation at G0/G1 phase at 5 uM treated for 30 mins followed by induced with PDGF for 28 hrs by propidium iodide staining by flow cytometry; type: functional, cell-based
Method in brief: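 Quiescent rat aortic VSMCs pretreated 30 min with 5 μM compound, then stimulated with PDGF (20 ng/mL) for 28 h. Nuclei stained with propidium iodide; cell-cycle distribution by flow cytometry. n = 3.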

VSMC [23] = assay: Decrease in basal ROS level in PDGF-stimulated rat VSMC at 5 uM pretreated with compound for 30 mins measured after upto 23 hrs of post stimulation using H2DCF by flow cytometric analysis; type: functional; method in brief: as §3
VSMC [24] = assay: Accumulation of HIF-1alpha in PDGF-stimulated rat VSMC at 5 uM after 4 hrs by immunoblot analysis; type: functional
Method in brief: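 Primary aortic smooth muscle cells from male Sprague-Dawley rats, made quiescent in serum-free DMEM for 24 h. Pretreated with compound or vehicle, then stimulated with PDGF. After 4 h, total cell lysates were immunoblotted for HIF-1α, with actin as loading control.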

[25] = Cytotoxicity against rat VSMC assessed as detachment of the cells at >25 uM after 48 hrs by trypan blue exclusion assay; type: cell-based; method in brief: as §2
Rattus norvegicus [26] = species on record: Rattus norvegicus; assay: Inhibition of TNFalpha-induced NF-kappaB binding activity in rat VSMC at 5 uM pretreated for 30 mins before 45 mins of TNFalpha stimulation by gel shift assay
Method in brief: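 Rat aortic VSMCs in six-well plates preincubated 30 min with vehicle or compound, then treated with TNF-α (10 ng/mL). NF-κB DNA binding in nuclear extracts measured by electrophoretic mobility shift assay.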

Rattus norvegicus [27] = species on record: Rattus norvegicus; assay: Effect on p38 MAPK activation in PDGF-stimulated rat VSMC assessed as phosphorylation at 5 uM treated for 30 mins followed by stimulated with PDGF for 10 mins by immunoblot analysis; method in brief: as §4

Signal transducer and activator of transcription 3 (Rattus norvegicus), sequence (P52631 whole entry): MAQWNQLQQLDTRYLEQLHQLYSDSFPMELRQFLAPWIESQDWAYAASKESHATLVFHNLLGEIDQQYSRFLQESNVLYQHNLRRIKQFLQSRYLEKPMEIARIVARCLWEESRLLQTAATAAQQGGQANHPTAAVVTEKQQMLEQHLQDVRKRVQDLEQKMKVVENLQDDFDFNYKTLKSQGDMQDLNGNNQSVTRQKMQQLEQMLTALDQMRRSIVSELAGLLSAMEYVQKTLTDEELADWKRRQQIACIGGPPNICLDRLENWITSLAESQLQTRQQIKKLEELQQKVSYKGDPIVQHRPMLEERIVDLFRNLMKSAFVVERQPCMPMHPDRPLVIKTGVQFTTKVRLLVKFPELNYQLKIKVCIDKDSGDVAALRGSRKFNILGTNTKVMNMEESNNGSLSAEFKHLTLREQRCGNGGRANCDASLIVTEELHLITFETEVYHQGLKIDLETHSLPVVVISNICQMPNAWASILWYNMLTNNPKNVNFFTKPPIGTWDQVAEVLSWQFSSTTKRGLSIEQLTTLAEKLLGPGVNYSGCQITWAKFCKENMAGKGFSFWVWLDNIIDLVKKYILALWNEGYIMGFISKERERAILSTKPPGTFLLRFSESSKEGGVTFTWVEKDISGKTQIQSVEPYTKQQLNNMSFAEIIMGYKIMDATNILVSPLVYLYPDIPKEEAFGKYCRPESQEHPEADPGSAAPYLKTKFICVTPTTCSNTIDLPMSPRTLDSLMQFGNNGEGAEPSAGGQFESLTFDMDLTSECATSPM
Mitogen-activated protein kinase 8 (Rattus norvegicus), sequence (P49185 whole entry): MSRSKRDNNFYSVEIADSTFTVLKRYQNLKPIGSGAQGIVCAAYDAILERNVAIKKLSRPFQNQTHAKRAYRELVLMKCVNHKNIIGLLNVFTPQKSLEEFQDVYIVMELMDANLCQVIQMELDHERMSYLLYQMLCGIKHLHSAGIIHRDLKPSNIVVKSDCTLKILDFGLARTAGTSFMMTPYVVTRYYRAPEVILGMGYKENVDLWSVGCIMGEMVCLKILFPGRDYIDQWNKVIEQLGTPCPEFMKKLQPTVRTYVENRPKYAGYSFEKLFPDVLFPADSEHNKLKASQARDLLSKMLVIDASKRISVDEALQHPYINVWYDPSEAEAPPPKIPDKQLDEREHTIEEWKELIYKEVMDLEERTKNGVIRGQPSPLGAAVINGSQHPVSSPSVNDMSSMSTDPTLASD
Mitogen-activated protein kinase 1 and 3 (ERK2 and ERK1) (Rattus norvegicus), sequence (P21708 whole entry, looked up): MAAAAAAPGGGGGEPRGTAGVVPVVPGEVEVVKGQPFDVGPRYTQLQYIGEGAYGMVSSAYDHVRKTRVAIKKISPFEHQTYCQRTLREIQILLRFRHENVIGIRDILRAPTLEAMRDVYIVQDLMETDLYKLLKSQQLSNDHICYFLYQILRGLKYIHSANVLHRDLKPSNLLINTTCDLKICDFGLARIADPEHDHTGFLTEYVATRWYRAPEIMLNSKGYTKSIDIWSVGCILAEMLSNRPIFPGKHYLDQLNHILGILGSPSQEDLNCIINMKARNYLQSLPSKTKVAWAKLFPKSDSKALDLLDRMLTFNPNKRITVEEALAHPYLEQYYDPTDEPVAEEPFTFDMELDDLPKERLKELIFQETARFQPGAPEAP
Mitogen-activated protein kinase 1 and 3 (ERK2 and ERK1) (Rattus norvegicus), sequence (P63086 whole entry, looked up): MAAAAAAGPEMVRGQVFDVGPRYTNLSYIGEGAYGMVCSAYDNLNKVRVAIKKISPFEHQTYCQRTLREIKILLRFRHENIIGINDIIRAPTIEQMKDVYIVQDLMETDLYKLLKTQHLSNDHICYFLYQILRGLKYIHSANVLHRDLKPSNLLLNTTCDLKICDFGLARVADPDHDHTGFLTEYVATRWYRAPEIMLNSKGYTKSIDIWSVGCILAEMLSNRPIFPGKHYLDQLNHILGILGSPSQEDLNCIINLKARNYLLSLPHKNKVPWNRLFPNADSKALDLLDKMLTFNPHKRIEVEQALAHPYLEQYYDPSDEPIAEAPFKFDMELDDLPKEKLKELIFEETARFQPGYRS

## O=C(/C=C/c1ccc(O)c(O)c1)OCCc1ccccc1 [CAFFEIC ACID PHENETHYL ESTER]
VSMC [1]
  Activity: inactive
[2]
  Activity: inactive
VSMC [3]
  growth inhibition (GI): inactive
[4]
  Activity: Toxic
VSMC [5]
  inhibition: inactive
VSMC [6]
  Activity: inactive
VSMC [7]
  Activity: inactive
VSMC [8]
  Activity: Active
Rattus norvegicus [9]
  Activity: inactive
VSMC [10]
  Activity: Active
[11]
  Activity: inactive
VSMC [12]
  Activity: Active
VSMC [13]
  Activity: inactive
VSMC [14]
  Activity: Active
VSMC [15]
  inhibition: Dose-dependent effect
[16]
  viability at 48 h: 65%
VSMC [17]
  inhibition: Active
[18]
  Activity: inactive
VSMC [19]
  inhibition: Dose-dependent effect
VSMC [20]
  Activity: Active
Rattus norvegicus [21]
  Activity: Active
[22]
  Activity: Active
VSMC [23]
  Activity: Active
VSMC [24]
  Activity: Active
[25]
  Activity: Toxic
Rattus norvegicus [26]
  Activity: inactive
Rattus norvegicus [27]
  Activity: Active
